According to the RNAGym collection of RNA variant scans (doi:10.1126/science.aae0568):
This sample holds only a part of the variants without activity.

B1: tRNA (parent)
chain: GUUCCGUUGGCGUAAUGGUAACGCGUCUCCCUCCUAAGGAGAAGACUGCGGGUUCGAGUCCCGUACGGAACG

Variants of: B1
Experiment: yeast fitness relative to wild type (ratio to wild type); higher = fitter; tRNA-Arg(CCU), competitive growth, 37 C, YPD
Summary of the method: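 For this measurement, the tRNA-Arg(CCU) gene was varied by chemical synthesis at a 3% per-site mutation rate across 69 sites, and each variant was placed at the native genomic locus in Saccharomyces cerevisiae. The pooled strains went through a 24-hour competition in YPD at 37°C in six parallel replicates, with amplicons from start and end populations read by 100-nucleotide paired-end sequencing. Darwinian fitness relative to wild type followed from the change in each genotype's frequency. Genotypes needed ≥ 100 starting reads, and estimates < 0.5 were set to 0.5.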

Row | Variant | yeast fitness
1 | C4A C33A C60A U64C | ≤ 0.5
2 | C4A C11U C29G U32A G52A | 0.596
3 | C4A G17A G41A U47C G50C | ≤ 0.5
4 | C4G A14C C49U | ≤ 0.5
5 | C4A C27U A37G | 0.566
6 | C4G A14G A37U G38A | ≤ 0.5
7 | C4A G17A C27G C55U | 0.62
8 | C4A G12C U13G C30U | 0.55
9 | C4G A20G C30G G58A | ≤ 0.5
10 | C4A C46G | 0.847
11 | C4A U35G | 0.564
12 | C4A G18C C29A C31A A36U | ≤ 0.5
13 | C4A G9C A14G C30A G39A | ≤ 0.5
14 | C4A G25U A65C | ≤ 0.5
15 | C4A G18A C34G C66U | ≤ 0.5
16 | C4A U28G C31U A40C A57G | ≤ 0.5
17 | C4G A15C U26G G41C U47C G68C | ≤ 0.5
18 | C4A G9A C24U C30U A36G G67A | 0.565
19 | C4A U7G C27U A45C | ≤ 0.5
20 | C4G A20G C22G C33U A36C A40U | ≤ 0.5
21 | C4A G10A G56C C60G C66U | ≤ 0.5
22 | C4A G17A U19C G41A C66U | ≤ 0.5
23 | C4A C24G G44C G68U | 0.562
24 | C4A C22G C27U | 0.522

Row | Variant | yeast fitness
25 | C4A C11A U47G | ≤ 0.5
26 | C4A U7G G12C C60U C62G | ≤ 0.5
27 | C4A C30U A57G A65U | ≤ 0.5
28 | C4A U26G G44C G56C G58A G68C | ≤ 0.5
29 | C4A G23C C31U A36C A43C G50C A70U | ≤ 0.5
30 | C4A C30U C55U | ≤ 0.5
31 | C4A G12A | 0.666
32 | C4A C24U A36U G39C C46G C55A C66G | ≤ 0.5
33 | C4A G18C C29A C31A | 0.562
34 | C4A C31U A37G G48A U54A C55G A65U | ≤ 0.5
35 | C4A U7C C24G C61A C66U | ≤ 0.5
36 | C4A C24U G58A C62U | 0.587
37 | C4A C24U C29U | ≤ 0.5
38 | C4A U53C G67C | 0.537
39 | C4G A14G C24G | ≤ 0.5
40 | C4A G23A C29U C34G G38C U54A A57C | 0.602
41 | C4A G25C C34U A57C | ≤ 0.5
42 | C4G A14C G25C A45U | ≤ 0.5
43 | C4A C49U C55A C66U | 0.545
44 | C4G A14C G25C A45U U47A A57U | ≤ 0.5
45 | C4A C24G G63A C66A | ≤ 0.5
46 | C4A U7A A20U C27G C29U C62G | 0.549
47 | C4A G68U A69G | 0.705
48 | C4A G18C C31U A57G U64C | ≤ 0.5

Row | Variant | yeast fitness
49 | C4A G17A C60G | 0.697
50 | C4A G51C U54A G56C | ≤ 0.5
51 | C4A U13A A70G | ≤ 0.5
52 | C4A G10C C11U C27U A45U U59C C60G | ≤ 0.5
53 | C4A U13A G18A G68C | ≤ 0.5
54 | C4A U28A C62U C66A | ≤ 0.5
55 | C4A C34G C46G G56A | ≤ 0.5
56 | C4A C24G C61A C66U | ≤ 0.5
57 | C4A C30G C49U | 0.566
58 | C4A C30G C49G | ≤ 0.5
59 | C4A C34A | 0.817
60 | C4A C34U | 0.666
61 | C4A C61U A69C | 0.578
62 | C4A G56C C60G C66U | 0.568
63 | C4A C24G G25C A45G C60A | ≤ 0.5
64 | C4A C31U A42C C66A | 0.523
65 | C4A G18A C27A A37C G56A | 0.579
66 | C4A C30G A40U A45U G48A | ≤ 0.5
67 | C4A C11U C30U G39C C55G | ≤ 0.5
68 | C4A C31A C33G U47A A65C | 0.627
69 | C4A U54G A65U | ≤ 0.5
70 | C4A C24G | 0.714
71 | C4A C24U | 0.733
72 | C4A G23A U53C A57C | ≤ 0.5

Row | Variant | yeast fitness
73 | C4G A21C A43U | ≤ 0.5
74 | C4A U7G G12C | 0.549
75 | C4A G18C A43C | ≤ 0.5
76 | C4A U26A U32G A42C A57U | ≤ 0.5
77 | C4A C22U C30A | 0.504
78 | C4G A14C G25C A45U A57U | 0.55
79 | C4G A14U A21C | 0.764
80 | C4A U13A G63A | ≤ 0.5
81 | C4A G38C G68A A69C | ≤ 0.5
82 | C4A G12C U13G C30U A65U | ≤ 0.5
83 | C4A G6A A14G C60U | ≤ 0.5
84 | C4A G67C | 0.69
85 | C4A U7A A14G G17C G56A C62U | ≤ 0.5
86 | C4A G12A C31U U59A G63A | ≤ 0.5
87 | C4A U32C | 0.912
88 | C4G A15U A40C | ≤ 0.5
89 | C4A U13C C31G G44C G52A G58A | ≤ 0.5
90 | C4A C33G A57G | 0.576
91 | C4A C29G C34G | 0.782
92 | C4A G39A C55U U59G G68C | ≤ 0.5
93 | C4G A15U C33A G52C | 0.707
94 | C4G A15G A43G A57C A65U | ≤ 0.5
95 | C4A C27U A40U G52C C60G | ≤ 0.5
96 | C4A G41A A45U G58U C60A | ≤ 0.5

Row | Variant | yeast fitness
97 | C4A C33U A37G | ≤ 0.5
98 | C4A U35A U47C C49U C62A A69G | ≤ 0.5
99 | C4A G18C C49A G52C | ≤ 0.5
100 | C4A U26C | 0.972
101 | C4A G10C U26A U64A | ≤ 0.5
102 | C4A U53A | 0.769
103 | C4A G12C U19C C24G A43U G67A | ≤ 0.5
104 | C4A G6A A21C C24U | 0.562
105 | C4A G9A U16A C30U A40G C46U | ≤ 0.5
106 | C4A G17A | 0.718
107 | C4A G25C U32A A40C | ≤ 0.5
108 | C4A U26C A37G G67C | ≤ 0.5
109 | C4A U8A | 0.694
110 | C4A U8C | 0.887
111 | C4G A20C A40G G52C | 0.6
112 | C4A G6C U8A A20C A21U C33U C46U A57G | ≤ 0.5
113 | C4A C33A | 0.705
114 | C4A C22G C29U | 0.556
115 | C4A U8G A14U | 0.524
116 | C4A G10A | 0.819
117 | C4A U54C C61G | ≤ 0.5
118 | C4G A14U U59G | ≤ 0.5
119 | C4A C27U C61U | 0.62
120 | C4A U7A U8A C46A G48A U64G | ≤ 0.5

Row | Variant | yeast fitness
121 | C4G A20U C31G C62A | ≤ 0.5
122 | C4A U8G G41C A45G | 0.703
123 | C4A U8C G10A A42C | ≤ 0.5
124 | C4A C22G A40C G67A | 0.61
125 | C4A G17C A20C A21U C27U C33G G63A G67A | ≤ 0.5
126 | C4A C30G U59A | 0.528
127 | C4A G10C A69C | ≤ 0.5
128 | C4G A14C C24G U53C C62G | ≤ 0.5
129 | C4A G10A U54A | ≤ 0.5
130 | C4A G17C G23C | ≤ 0.5
131 | C4A C31G G39A G51C | ≤ 0.5
132 | C4A C27G C29G G68U | ≤ 0.5
133 | C4A U8G U64C | 0.545
134 | C4G A14C C24U C49U | ≤ 0.5
135 | C4G A20C U54G | 0.529
136 | C4A G6A C11A C22U C29U C55A G68U | ≤ 0.5
137 | C4A C33A A40U | 0.522
138 | C4A U16C | 0.702
139 | C4A U16A | 0.823
140 | C4G A15U C55A | ≤ 0.5
141 | C4A G51A | 0.725
142 | C4A G18A G58A A70U | ≤ 0.5
143 | C4A U54G | 0.612
144 | C4A U16C G17A U59A | ≤ 0.5

Row | Variant | yeast fitness
145 | C4G A15C U26G G41C C60G | 0.631
146 | C4A C31A C33U | ≤ 0.5
147 | C4A G25A | 1.03
148 | C4A U7A A14G G17C | ≤ 0.5
149 | C4A C31U C46A | 0.726
150 | C4A U16C G17A G56A C61U | ≤ 0.5
151 | C4A G56A | 0.88
152 | C4A C11U | 0.781
153 | C4G A15U A40C C60A C61G A65C | ≤ 0.5
154 | C4A C11G U19G | ≤ 0.5
155 | C4A C30U A40G | 0.542
156 | C4A G6A G25A C29G A57G | ≤ 0.5
157 | C4A U32C A42C | 0.578
158 | C4A C22U C60U G67C | 0.519
159 | C4A C24G G44C C62G | ≤ 0.5
160 | C4G A15U C33A G68C | ≤ 0.5
161 | C4A U8A C24U | ≤ 0.5
162 | C4A U35A A37U G67U | ≤ 0.5
163 | C4A C11U C22A G23C A40G | ≤ 0.5
164 | C4A C33A G39A G51C | 0.657
165 | C4A C29U C30G C49U | ≤ 0.5
166 | C4A C27U C60G | ≤ 0.5
167 | C4G A14U C31U G44A C46U C49U | ≤ 0.5
